The source made the active and inactive calls. The rule behind the calls is not given here.
Legend:
Salmonella typhimurium [1] = test: Antimutagenic activity in Salmonella Typhimurium TA1535 carrying pSK1002 containing umuC'-lacZ fused gene assessed as suppression of activated Trp-P-1-induced SOS response to alteration in DNA synthesis at 0.3 mM measured by beta-galactosidase activity by Umu test; format: functional, Salmonella enterica subsp. enterica serovar Typhimurium
Summary of the method: (§1)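 S. typhimurium TA1535/pSK1002 (umuC′-′lacZ fusion on the plasmid). The overnight culture was diluted 50-fold in fresh TGA medium and grown at 37 °C to A600 0.25-0.30. SOS induction was read as β-galactosidase activity in Miller units. The S9 mix used rat liver S9 (phenobarbital/5,6-benzoflavone-pretreated males) with G-6-P, NADH and NADPH cofactors.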

Salmonella typhimurium [2] = test: Inhibition of activated Trp-P-1-induced SOS response to alteration in DNA synthesis in Salmonella Typhimurium TA1535 carrying pSK1002 containing umuC'-lacZ fused gene; format: functional, Salmonella enterica subsp. enterica serovar Typhimurium; settings: Salmonella enterica, read-out: ID50 (the source's name); summary of the method: as §1
Salmonella typhimurium [3] = test: Antimutagenic activity in Salmonella Typhimurium TA1535 carrying pSK1002 containing umuC'-lacZ fused gene assessed as suppression of Trp-P-1-induced SOS response to alteration in DNA synthesis at 0.1 mM measured by beta-galactosidase activity by Umu test; format: functional, Salmonella enterica subsp. enterica serovar Typhimurium; summary of the method: as §1
Salmonella typhimurium [4] = test: Antimutagenic activity in Salmonella Typhimurium TA1535 carrying pSK1002 containing umuC'-lacZ fused gene assessed as suppression of Trp-P-1-induced SOS response to alteration in DNA synthesis at 0.3 mM measured by beta-galactosidase activity by Umu test; format: functional, Salmonella enterica subsp. enterica serovar Typhimurium; summary of the method: as §1
Salmonella typhimurium [5] = test: Inhibition of furyfuramide-induced SOS response to alteration in DNA synthesis in Salmonella Typhimurium TA1535 carrying pSK1002 containing umuC'-lacZ fused gene at 0.6 mM; format: functional, Salmonella enterica subsp. enterica serovar Typhimurium; parameters: scale not given: the % may be the effect or the level left; summary of the method: as §1
Salmonella typhimurium [6] = test: Inhibition of activated MeIQ-induced SOS response to alteration in DNA synthesis in Salmonella Typhimurium TA1535 carrying pSK1002 containing umuC'-lacZ fused gene at 0.6 mM; format: functional, Salmonella enterica subsp. enterica serovar Typhimurium; parameters: scale not given: the % may be the effect or the level left; summary of the method: as §1
Salmonella typhimurium [7] = test: Antimutagenic activity in Salmonella Typhimurium TA1535 carrying pSK1002 containing umuC'-lacZ fused gene assessed as suppression of MeIQ-induced SOS response to alteration in DNA synthesis at 0.05 mM measured by beta-galactosidase activity by Umu test; format: functional, Salmonella enterica subsp. enterica serovar Typhimurium; summary of the method: as §1
Salmonella typhimurium [8] = test: Antimutagenic activity in Salmonella Typhimurium TA1535 carrying pSK1002 containing umuC'-lacZ fused gene assessed as suppression of 0.1 j/M2 UV light-induced SOS response to alteration in DNA synthesis at 0.6 mM measured by beta-galactosidase activity by Umu test; format: functional, Salmonella enterica subsp. enterica serovar Typhimurium; summary of the method: as §1
Salmonella typhimurium [9] = test: Inhibition of Trp-P-1-induced SOS response to alteration in DNA synthesis in Salmonella Typhimurium TA1535 carrying pSK1002 containing umuC'-lacZ fused gene; format: functional, Salmonella enterica subsp. enterica serovar Typhimurium; settings: Salmonella enterica, read-out: ID50 (the source's name); summary of the method: as §1
Salmonella typhimurium [10] = test: Antimutagenic activity in Salmonella Typhimurium TA1535 carrying pSK1002 containing umuC'-lacZ fused gene assessed as suppression of MeIQ-induced SOS response to alteration in DNA synthesis at 0.6 mM measured by beta-galactosidase activity by Umu test; format: functional, Salmonella enterica subsp. enterica serovar Typhimurium; summary of the method: as §1
Salmonella typhimurium [11] = test: Antimutagenic activity in Salmonella Typhimurium TA1535 carrying pSK1002 containing umuC'-lacZ fused gene assessed as suppression of furyfuramide-induced SOS response to alteration in DNA synthesis measured by beta-galactosidase activity by Umu test; format: functional, organism-based; settings: Salmonella enterica subsp. enterica serovar Typhimurium; summary of the method: as §1
Salmonella typhimurium [12] = test: Antimutagenic activity in Salmonella Typhimurium TA1535 carrying pSK1002 containing umuC'-lacZ fused gene assessed as suppression of 0.1 j/M2 UV light-induced SOS response to alteration in DNA synthesis at 0.3 mM measured by beta-galactosidase activity by Umu test; format: functional, Salmonella enterica subsp. enterica serovar Typhimurium; summary of the method: as §1
Salmonella typhimurium [13] = test: Antimutagenic activity in Salmonella Typhimurium TA1535 carrying pSK1002 containing umuC'-lacZ fused gene assessed as suppression of activated MeIQ-induced SOS response to alteration in DNA synthesis at 0.05 mM measured by beta-galactosidase activity by Umu test; format: functional, Salmonella enterica subsp. enterica serovar Typhimurium; summary of the method: as §1
Salmonella typhimurium [14] = test: Antimutagenic activity in Salmonella Typhimurium TA1535 carrying pSK1002 containing umuC'-lacZ fused gene assessed as suppression of 0.1 j/M2 UV light-induced SOS response to alteration in DNA synthesis at 0.1 mM measured by beta-galactosidase activity by Umu test; format: functional, Salmonella enterica subsp. enterica serovar Typhimurium; summary of the method: as §1
Salmonella typhimurium [15] = test: Inhibition of activated Trp-P-1-induced SOS response to alteration in DNA synthesis in Salmonella Typhimurium TA1535 carrying pSK1002 containing umuC'-lacZ fused gene at 0.6 mM; format: functional, Salmonella enterica subsp. enterica serovar Typhimurium; parameters: scale not given: the % may be the effect or the level left; summary of the method: as §1
Salmonella typhimurium [16] = test: Antimutagenic activity in Salmonella Typhimurium TA1535 carrying pSK1002 containing umuC'-lacZ fused gene assessed as suppression of furyfuramide-induced SOS response to alteration in DNA synthesis at 0.3 mM measured by beta-galactosidase activity by Umu test; format: functional, Salmonella enterica subsp. enterica serovar Typhimurium; summary of the method: as §1
Salmonella typhimurium [17] = test: Antimutagenic activity in Salmonella Typhimurium TA1535 carrying pSK1002 containing umuC'-lacZ fused gene assessed as suppression of furyfuramide-induced SOS response to alteration in DNA synthesis at 0.6 mM measured by beta-galactosidase activity by Umu test; format: functional, Salmonella enterica subsp. enterica serovar Typhimurium; summary of the method: as §1
Salmonella typhimurium [18] = test: Antimutagenic activity in Salmonella Typhimurium TA1535 carrying pSK1002 containing umuC'-lacZ fused gene assessed as suppression of MeIQ-induced SOS response to alteration in DNA synthesis at 0.1 mM measured by beta-galactosidase activity by Umu test; format: functional, Salmonella enterica subsp. enterica serovar Typhimurium; summary of the method: as §1

COc1cc(-c2cc(=O)c3c(OC)c(OC)c(OC)c(OC)c3o2)ccc1O
Activity (Salmonella typhimurium [1]): 182.4 Miller_unit | IC50 (Salmonella typhimurium [2]): 340 µM | Activity (Salmonella typhimurium [3]): 285.4 Miller_unit | Activity (Salmonella typhimurium [4]): 219.1 Miller_unit | Activity (Salmonella typhimurium [5]): 28.7% | Activity (Salmonella typhimurium [6]): 58.2% | Activity (Salmonella typhimurium [7]): 267.7 Miller_unit | Activity (Salmonella typhimurium [8]): 495.7 Miller_unit | IC50 (Salmonella typhimurium [9]): 160 µM | Activity (Salmonella typhimurium [10]): 163.9 Miller_unit | Activity (Salmonella typhimurium [11]): Active | Activity (Salmonella typhimurium [12]): 563.5 Miller_unit | Activity (Salmonella typhimurium [13]): 394 Miller_unit | Activity (Salmonella typhimurium [14]): 551.9 Miller_unit | Activity (Salmonella typhimurium [15]): 76.4% | Activity (Salmonella typhimurium [16]): 489.9 Miller_unit | Activity (Salmonella typhimurium [17]): 443.7 Miller_unit | Activity (Salmonella typhimurium [18]): 232.6 Miller_unit

Reference: ChEMBL document CHEMBL1148948, “Biotransformation of nobiletin by Aspergillus niger and the antimutagenic activity of a metabolite, 4'-hydroxy-5,6,7,8,3'-pentamethoxyflavone” (2004)
